Test results: ChEMBL document CHEMBL3091322 (J Med Chem, 2013)

Tests used:
Rattus norvegicus [1] = species: Rattus norvegicus; assay: Displacement of [3H]nisoxetine from Sprague-Dawley rat brain frontal cortex NET at 10 uM by scintillation counting analysis; type: tissue-based
Method in brief: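 Rat frontal cortex membranes (8 mg original wet weight) in Tris/NaCl/KCl buffer, pH 7.4, with 0.5 nM [3H]nisoxetine for 180 min at 0–4°C. Single test concentration of 10 µM. Nonspecific binding defined with desipramine. Filtration on GF/B filters, then scintillation counting. Result reported as percent displacement.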

[2] = Displacement of [3H]nisoxetine from Sprague-Dawley rat brain frontal cortex NET by scintillation counting analysis; type: tissue-based
Method in brief: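 Frontal cortex membranes from male Sprague-Dawley rats incubated with 0.5 nM [3H]nisoxetine for 180 min at 0–4°C in pH 7.4 Tris/NaCl/KCl buffer. Desipramine used for nonspecific binding. Full concentration curves run for compounds giving >70% displacement at 10 µM. Filtration and scintillation counting; Ki calculated.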

[3] = target: Sodium-dependent serotonin transporter (Rattus norvegicus, UniProt P31652); assay: Displacement of [3H]citalopram from Sprague-Dawley rat brain stem SERT site S1 by scintillation counting analysis
[4] = target: Sodium-dependent serotonin transporter (Rattus norvegicus) (UniProt P31652); assay: Displacement of [3H]citalopram from Sprague-Dawley rat brain stem SERT site S1 at 10 uM by scintillation counting analysis; type: tissue-based
Rattus norvegicus [5] = species: Rattus norvegicus; assay: Selectivity ratio of Ki for Sprague-Dawley rat brain frontal cortex NET to Ki for Sprague-Dawley rat brain stem SERT; type: tissue-based
[6] = target: T1, Sodium-dependent serotonin transporter (Homo sapiens, UniProt P31645); assay: biochemical; type: cell-based, COS-7
Target sequence in this assay (P31645 whole entry): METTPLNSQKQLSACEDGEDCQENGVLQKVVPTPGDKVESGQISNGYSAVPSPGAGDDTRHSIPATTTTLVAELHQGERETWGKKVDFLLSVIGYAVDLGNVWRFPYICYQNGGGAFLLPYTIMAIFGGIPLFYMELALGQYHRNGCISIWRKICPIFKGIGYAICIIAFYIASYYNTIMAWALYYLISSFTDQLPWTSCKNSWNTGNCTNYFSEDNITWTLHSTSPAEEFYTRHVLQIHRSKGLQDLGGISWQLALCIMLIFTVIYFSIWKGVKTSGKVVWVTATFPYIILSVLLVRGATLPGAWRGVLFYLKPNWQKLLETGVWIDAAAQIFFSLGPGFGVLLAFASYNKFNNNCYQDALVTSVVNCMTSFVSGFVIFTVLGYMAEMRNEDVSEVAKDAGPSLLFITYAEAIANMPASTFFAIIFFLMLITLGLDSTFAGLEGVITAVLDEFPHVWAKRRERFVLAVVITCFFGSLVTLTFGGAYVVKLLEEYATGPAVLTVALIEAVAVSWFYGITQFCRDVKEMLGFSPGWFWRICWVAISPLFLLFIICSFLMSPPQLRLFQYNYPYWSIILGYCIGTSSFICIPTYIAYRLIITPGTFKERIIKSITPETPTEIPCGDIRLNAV

[7] = target: T1, Sodium-dependent serotonin transporter; conditions: COS-7
Target sequence in this assay (P31645 whole entry, looked up): as the sequence (P31645 whole entry) above

Sequence of Sodium-dependent serotonin transporter (Rattus norvegicus, UniProt P31652) (P31652 whole entry): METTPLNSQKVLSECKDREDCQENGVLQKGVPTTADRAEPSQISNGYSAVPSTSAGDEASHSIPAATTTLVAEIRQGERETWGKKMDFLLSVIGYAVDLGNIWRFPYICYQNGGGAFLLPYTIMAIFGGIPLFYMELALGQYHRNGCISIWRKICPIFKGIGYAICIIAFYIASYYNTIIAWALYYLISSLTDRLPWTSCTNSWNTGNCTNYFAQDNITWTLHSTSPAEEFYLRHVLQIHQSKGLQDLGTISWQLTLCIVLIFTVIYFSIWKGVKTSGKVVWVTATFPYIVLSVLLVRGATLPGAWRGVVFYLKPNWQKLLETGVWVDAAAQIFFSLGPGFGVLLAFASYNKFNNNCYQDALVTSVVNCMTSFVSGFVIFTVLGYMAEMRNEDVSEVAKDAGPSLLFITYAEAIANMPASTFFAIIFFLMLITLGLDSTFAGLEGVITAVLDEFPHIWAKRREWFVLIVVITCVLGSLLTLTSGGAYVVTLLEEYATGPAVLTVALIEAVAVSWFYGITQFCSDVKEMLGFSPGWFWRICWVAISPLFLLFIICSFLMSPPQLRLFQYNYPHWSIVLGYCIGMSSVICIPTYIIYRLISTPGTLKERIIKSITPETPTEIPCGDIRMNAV
Sequence of Sodium-dependent serotonin transporter (Rattus norvegicus) (P31652 whole entry): as above

Structure (SMILES) | inhibition (Rattus norvegicus [1]) [%] | Ki [2] [µM] | also measured
CN(CCCC1(c2ccc(F)cc2)OCc2cc(C#N)ccc21)Cc1ccnc2ccccc12 (stereo not drawn) | 31.2 |  | 
CN(CCCC1(c2ccc(F)cc2)OCc2cc(C#N)ccc21)Cc1ccc2ccccc2c1 (racemic) |  | 0.272 | 
CN(CCCC1(c2ccc(F)cc2)OCc2cc(C#N)ccc21)Cc1ccc2c(c1)Cc1ccccc1-2 (racemic) | 60.3 |  | Ki [3]: 0.019 µM; inhibition [4]: > 70%
CN(CCCC1(c2ccc(F)cc2)OCc2cc(C#N)ccc21)Cc1c[nH]c2ccccc12 (racemic) |  | 1.3 | 
COc1ccc2[nH]cc(CN(C)CCCC3(c4ccc(F)cc4)OCc4cc(C#N)ccc43)c2c1 (racemic) |  | 5.09 | 
CN(CCCC1(c2ccc(F)cc2)OCc2cc(C#N)ccc21)C1CC=C(c2c[nH]c3ccccc23)CC1 (racemic) |  | 1.02 | 
CN(C)CCCC1(c2ccc(F)cc2)OCc2cc(/C=C/Cc3ccccc3)ccc21 (racemic) |  | 4.75 | 
CN(C)CCCC1(c2ccc(F)cc2)OCc2c(I)cccc21 (racemic) |  | 11.3 | 
CN(C)CCCC1(c2ccc(-c3cccc(C#N)c3)cc2)OCc2cc(C#N)ccc21 (racemic) |  | 2.8 | 
CN(C)CCCC1(c2ccc(-c3cccc(N)c3)cc2)OCc2cc(C#N)ccc21 (racemic) |  | 7.02 | 
CN(C)CCCC1(c2ccc(F)cc2)COc2ccc(Br)cc21 (racemic) |  | 4.97 | 
CCCN(C)CCCC1(c2ccc(F)cc2)OCc2cc(C#N)ccc21 (racemic) | 60.4 |  | Ki [3]: 0.118 µM; inhibition [4]: > 70%
CCCCN(C)CCCC1(c2ccc(F)cc2)OCc2cc(C#N)ccc21 (racemic) |  | 0.276 | Ki [3]: 0.0616 µM; inhibition [4]: > 70%
CN(CCCC1(c2ccc(F)cc2)OCc2cc(C#N)ccc21)CCc1ccccc1 (racemic) |  | 0.179 | Ratio Ki (Rattus norvegicus [5]): 4.4; IC50 [6]: 5.3 µM; Ki [3]: 0.0409 µM; inhibition [4]: > 70%
CN(CCCCc1ccccc1)CCCC1(c2ccc(F)cc2)OCc2cc(C#N)ccc21 (racemic) |  | 0.448 | 
CN(CCCC1(c2ccc(F)cc2)OCc2cc(C#N)ccc21)Cc1coc2ccccc12 (racemic) |  | 0.265 | 
CN(CCCC1(c2ccc(F)cc2)OCc2cc(C#N)ccc21)Cc1ccc(N(C)C)cc1 (racemic) |  | 1.38 | 
CN(C)CCCC1(c2ccc(F)cc2)OCc2cc(C(N)=O)ccc21 (racemic) |  | 0.123 | 
CN(C)CCCC1(c2ccc(F)cc2)OCc2cc(CN3CCOCC3)ccc21 (racemic) |  | > 80 | Ki [3]: 0.0136 µM; inhibition [4]: > 70%
CN(C)CCCC1(c2ccc(F)cc2)OCc2cc(CN3CCN(c4ccccc4)CC3)ccc21 (racemic) |  | 11.1 | 
CN(C)CCCC1(c2ccc(F)cc2)OCc2cc(CNCc3coc4ccccc34)ccc21 (racemic) |  | 0.284 | 

Structure (SMILES) | inhibition (Rattus norvegicus [1]) [%] | Ki [2] [µM] | also measured
CN(C)CCCC1(c2ccc(F)cc2)OCc2cc(CNCc3ccc4ccccc4c3)ccc21 (racemic) |  | 0.653 | 
CN(C)CCCC1(c2ccc(F)cc2)OCc2cc(CNCc3ccc4c(c3)Cc3ccccc3-4)ccc21 (racemic) |  | 2.33 | Ratio Ki (Rattus norvegicus [5]): 99; Ki [3]: 0.0236 µM; inhibition [4]: > 70%
CN(C)CCCC1(c2ccc(F)cc2)OCc2cc(-c3ccc([N+](=O)[O-])cc3)ccc21 (racemic) |  | 8.28 | 
CN(C)CCCC(O)(c1ccc(Br)cc1)c1ccc(C#N)cc1CO (racemic) | 17 |  | 
CN(C)CCCC1(c2ccc(/C=C/c3ccccc3)cc2)OCc2cc(C#N)ccc21 (racemic) | 44 |  | T1/2 [7]: 44 min
CN(C)CCCC1(c2ccc(Br)cc2)OCc2cc(C#N)ccc21 (racemic) | 45 |  | 
CN(C)CCCC1(c2ccc(F)cc2)OCc2cc(-c3ccc(N)cc3)ccc21 (racemic) | 42 |  | 
CN(C)CCCC1(c2ccc(F)cc2)OCc2cc(C=O)ccc21 (racemic) | 46.1 |  | 
CN(C)CCCC1(c2ccc(F)cc2)OCc2cc(CN(C)C)ccc21 (racemic) | 21.9 |  | 
CN(C)CCCC1(c2ccc(F)cc2)OCc2cc(CN(C)CCCC3(c4ccc(F)cc4)OCc4cc(C#N)ccc43)ccc21 (racemic) | 65.1 |  | 
CN(C)CCCC1(c2ccc(F)cc2)OCc2cc(CN)ccc21 (racemic) | 33.2 |  | 
CN(C)CCCC1(c2ccc(F)cc2)OCc2cc(CN3CCCCC3)ccc21 (racemic) | 29.3 |  | 
CN(C)CCCC1(c2ccc(F)cc2)OCc2cc(CN3CCN(c4cccc(Cl)c4Cl)CC3)ccc21 (racemic) | 19.7 |  | 
CN(C)CCCC1(c2ccc(F)cc2)OCc2cc(CNCc3ccc4c(c3)COC4(CCCN(C)C)c3ccc(F)cc3)ccc21 (racemic) | 66.9 |  | 
CN(CCCC1(c2ccc(F)cc2)OCc2cc(C#N)ccc21)CC1CC1 (racemic) | 69.8 |  | 
CN(CCCC1(c2ccc(F)cc2)OCc2cc(C#N)ccc21)Cc1ccncc1 (racemic) | 28.1 |  | 
CN(CCCC1(c2ccc(F)cc2)OCc2cc(C#N)ccc21)Cc1csc2ccccc12 (racemic) | 62.9 |  | 
CN(CCN)CCCC1(c2ccc(F)cc2)OCc2cc(C#N)ccc21 (racemic) | 20.2 |  | 
COC(=O)c1ccc2c(c1)COC2(CCCN(C)C)c1ccc(F)cc1 (racemic) | 64.3 |  | 
COc1ccccc1N1CCN(Cc2ccc3c(c2)COC3(CCCN(C)C)c2ccc(F)cc2)CC1 (racemic) | 39.7 |  | 
CN(C)CCCC1(c2ccc(F)cc2)OCc2cc(/C=C/c3ccccc3)ccc21 (single isomer, unassigned; (+)) |  |  | IC50 [6]: 3.4 µM
